One experiment concerns BJeH. The experiment can be described thus: Cytotoxicity against human BJeH cells expressing wild type RAS at 20 ug/mL after 48 hrs by alamar blue assay. It is filed as functional, cell-based.
Another experiment concerns MCF7. The experiment can be described thus: Cytotoxicity against human MCF7 cells at 20 ug/mL after 48 hrs by alamar blue assay. It is filed as functional, cell-based. The gist of the method:
(§1)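 Each cell line exposed for 48 h to a 2-fold, 12-point dilution series beginning at 20 µg/mL. Viability by Alamar blue; LC50 derived from the curves.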

The subject of experiment [1] is E3 ubiquitin-protein ligase Mdm2 (Homo sapiens), Q00987 [C464A]. Briefly: Inhibition of Mdm2 C464A mutant at 20 ug/mL after 2 hrs by cell-based luciferase assay.
The test system of experiment [2] is HT-1080. Briefly: Cytotoxicity against human HT1080 cells at 20 ug/mL after 48 hrs by alamar blue assay. The class given is functional, cell-based. The method in brief: as §1
In experiment [3] the target is E3 ubiquitin-protein ligase Mdm2 (Homo sapiens) (UniProt Q00987). Briefly: Inhibition of wild type Mdm2 at 20 ug/mL after 2 hrs by cell-based luciferase assay.
In experiment [4] the test system is RKO. Briefly: Cytotoxicity against human RKO cells at 20 ug/mL after 48 hrs by alamar blue assay. The class given is functional, cell-based. The gist of the method: as §1
Experiment [5] is described as follows: Cytotoxicity against human BJeLR cells expressing RAS G12V mutant after 48 hrs by alamar blue assay. The class given is functional, cell-based. The following applies: for CC50: read-out: LC50 (the source's name).
A further experiment relates to HT1299. The experiment can be described thus: Cytotoxicity against human HT1299 cells at 20 ug/mL after 48 hrs by alamar blue assay. The class given is functional, cell-based. The gist of the method:
as §1

The test system of experiment [6] is U2OS. Briefly: Cytotoxicity against human U2OS cells at 20 ug/mL after 48 hrs by alamar blue assay. The class given is functional, cell-based.
A further experiment concerns BJeLR. The experiment can be described thus: Cytotoxicity against human BJeLR cells expressing RAS G12V mutant at 20 ug/mL after 48 hrs by alamar blue assay. The class given is functional, cell-based.
Experiment [7] relates to U2OS. Briefly: Cytotoxicity against human U2OS cells after 48 hrs by alamar blue assay. The class given is functional. Conditions: read-out: LC50 (the source's name).
The subject of experiment [8] is RKO. Briefly: Cytotoxicity against human RKO cells after 48 hrs by alamar blue assay. Conditions: read-out: LC50 (the source's name). The class given is functional.
The nature of experiment [9]: Cytotoxicity against human HT1299 cells after 48 hrs by alamar blue assay. The class given is functional. Conditions: HT1299, 48 h, read-out: LC50 (the source's name).
Experiment [10] relates to HT-1080. Briefly: Cytotoxicity against human HT1080 cells after 48 hrs by alamar blue assay. The class given is functional. The following applies: HT-1080, 48 h, read-out: LC50 (the source's name).
A short description of experiment [11]: Cytotoxicity against human BJeH cells expressing wild type RAS after 48 hrs by alamar blue assay. It is filed as functional, cell-based. Conditions: for CC50: read-out: LC50 (the source's name).

Calls of active or inactive are those of the source. The rule behind the calls is not given here.

E3 ubiquitin-protein ligase Mdm2 (Homo sapiens), sequence (Q00987 whole entry, looked up): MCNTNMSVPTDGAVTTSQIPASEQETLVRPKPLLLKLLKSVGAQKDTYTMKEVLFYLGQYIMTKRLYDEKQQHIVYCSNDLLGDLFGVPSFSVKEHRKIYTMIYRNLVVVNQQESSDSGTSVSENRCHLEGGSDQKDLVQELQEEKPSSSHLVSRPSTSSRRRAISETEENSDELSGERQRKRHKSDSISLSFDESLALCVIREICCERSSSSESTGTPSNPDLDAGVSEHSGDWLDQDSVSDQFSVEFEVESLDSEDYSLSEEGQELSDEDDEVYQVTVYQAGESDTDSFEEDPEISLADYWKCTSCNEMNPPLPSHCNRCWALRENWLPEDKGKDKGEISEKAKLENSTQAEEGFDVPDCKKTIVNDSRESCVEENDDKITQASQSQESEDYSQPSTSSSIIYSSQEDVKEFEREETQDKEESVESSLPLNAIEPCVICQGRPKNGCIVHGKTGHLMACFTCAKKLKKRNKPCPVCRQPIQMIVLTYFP
E3 ubiquitin-protein ligase Mdm2 (Homo sapiens), Q00987 [C464A], sequence (Q00987 whole entry C464A): as the sequence (Q00987 whole entry, looked up) above, with C464A counted along it

For `COC(OC)C1NCCc2c1[nH]c1ccccc21` (centres undefined), the outcome in the experiment with BJeH, in the experiment on MCF7, in the experiment with HT-1080 [2], in the experiment on RKO [4], in the experiment with HT1299 and in the experiment with U2OS [6] was inactive. In addition, the inhibition entry in experiment [1] and in [3] was “inactive” throughout. Also, the CC50 in [5] stood at 81.3 µM.

Take `CN1C(=O)C(CCC2NCCc3c2[nH]c2ccccc32)C(=O)N(C)C1=O` (centres undefined): the result in the experiment on BJeH, in the experiment on MCF7, in the experiment on HT-1080 [2], with RKO [4], with HT1299 and in the experiment on BJeLR was inactive. Moreover, the result with U2OS [6] was inactive. The inhibition result in experiment [1] and in experiment [3] was “inactive” in each case.

As to `CCOC(=O)C1c2c(c3ccccc3n2C)CCN1C(=O)OC(C)(C)C` (centres undefined), the outcome with BJeH, with MCF7, in the experiment with HT-1080 [2], in the experiment with RKO [4], with HT1299 and in the experiment with BJeLR was inactive. Moreover, the result with U2OS [6] was inactive. The inhibition entry in experiment [1] and in [3] was “inactive” in each case.

For `CC(C)(C)OC(=O)N1CCc2c(n(C(=O)OC(C)(C)C)c3ccccc23)C1CCO` (centres undefined), the result in the experiment with BJeH, in the experiment with MCF7, in the experiment with HT-1080 [2], with HT1299 and with BJeLR was inactive. In addition, the inhibition entry in experiment [1] and in experiment [3] was “inactive” in each case. The CC50 in the experiment on U2OS [7] and in the experiment on RKO [8] was 49.7 µM throughout.

In the case of `O=Cc1nccc2c1[nH]c1ccccc12`, the CC50 stood at 67.5 µM in experiment [9], 67.5 µM with HT-1080 [10], 32.4 µM in [5] and 11.1 µM in the experiment with RKO [8]. Further, the outcome in the experiment with BJeH, in the experiment on MCF7 and with U2OS [6] was inactive. The inhibition entry in [1] and in [3] was “inactive” each time.

On to `COc1ccc(N(C(=O)CCl)C(C(=O)NCCc2ccccc2)c2cccs2)cc1Cl` (centres undefined), for which the EC50 in experiment [11] was 0.58 µM; in [5], 0.025 µM.

Turning to `CCOC(=O)C1c2[nH]c3ccccc3c2CCN1Cc1ccccc1` (centres undefined), the result in the experiment with BJeH, in the experiment on MCF7, with HT-1080 [2], in the experiment on RKO [4], in the experiment on HT1299 and in the experiment with BJeLR was inactive. In addition, the outcome with U2OS [6] was inactive. Also, the inhibition entry in experiment [1] and in [3] was “inactive” throughout.

On to `CC(CC1C(=O)N(C)C(=O)N(C)C1=O)C1NCCc2c1n(C(=O)OC(C)(C)C)c1ccccc21` (centres undefined), for which the outcome in the experiment on BJeH, with MCF7, in the experiment on HT-1080 [2], in the experiment on RKO [4], in the experiment with HT1299 and in the experiment on U2OS [6] was inactive. Besides, the inhibition result in [1] and in experiment [3] was “inactive” each time. Besides, the CC50 in experiment [5] is 42.7 µM.

In the case of `COC(OC)c1nccc2c1[nH]c1ccccc12`, the CC50 is 82.6 µM in experiment [11] and 7.8 µM in [5]. Moreover, the result in the experiment on MCF7, in the experiment with HT-1080 [2], in the experiment with RKO [4], in the experiment on HT1299 and with U2OS [6] was inactive. The inhibition entry in [1] and in experiment [3] was “inactive” in each case.

Turning to `CCCN1C(=O)C(CC(C)C2NCCc3c2[nH]c2ccccc32)C(=O)N(CCC)C1=O` (centres undefined), the outcome in the experiment with BJeH, in the experiment on MCF7, with HT-1080 [2], in the experiment with RKO [4], in the experiment with HT1299 and in the experiment on BJeLR was inactive. In the experiment with U2OS [6], the result was inactive. The inhibition entry in [1] and in [3] was “inactive” in each case.

Take `CCOC(=O)C(C)C1NCCc2c1[nH]c1ccccc21` (centres undefined): the values for the CC50 in experiment [11] and in [5] were 73.5 µM and 31.6 µM, respectively. The outcome with MCF7, with HT-1080 [2], in the experiment on RKO [4], in the experiment on HT1299 and in the experiment on U2OS [6] was inactive. Moreover, the inhibition entry in [1] and in experiment [3] was “inactive” in each case.

For `CN1C(=O)C(c2nccc3c2[nH]c2ccccc23)C(=O)N(C)C1=O`, the outcome with BJeH, with MCF7, with HT-1080 [2], with RKO [4], in the experiment with HT1299 and in the experiment on BJeLR was inactive. The result in the experiment with U2OS [6] was inactive. Besides, the inhibition entry in experiment [1] and in experiment [3] was “inactive” throughout.

Regarding `CCOC(=O)C1c2c(c3ccccc3n2C(=O)OC(C)(C)C)CCN1C(=O)OC` (centres undefined), the outcome with BJeH, in the experiment on MCF7, in the experiment on HT-1080 [2], in the experiment with RKO [4], in the experiment with HT1299 and with BJeLR was inactive. Moreover, the outcome in the experiment on U2OS [6] was inactive. The inhibition entry in experiment [1] and in [3] was “inactive” each time.

Consider `CCCN1C(=O)C(CCC2NCCc3c2[nH]c2ccccc32)C(=O)N(CCC)C1=O` (centres undefined), for which the outcome in the experiment with BJeH, in the experiment on MCF7, with HT-1080 [2], in the experiment on RKO [4], in the experiment with HT1299 and in the experiment with BJeLR was inactive. The outcome in the experiment on U2OS [6] was inactive. The inhibition entry in [1] and in experiment [3] was “inactive” throughout.

As to `CCOC(=O)C1c2[nH]c3ccccc3c2CCN1C(=O)OC` (centres undefined), the result in the experiment with BJeH, with MCF7, with HT-1080 [2], in the experiment on RKO [4], in the experiment on HT1299 and in the experiment on BJeLR was inactive. Further, the result in the experiment with U2OS [6] was inactive. Besides, the inhibition result in experiment [1] and in experiment [3] was “inactive” each time.

In the case of `COC(=O)N1CCc2c(n(C(=O)OC(C)(C)C)c3ccccc23)C1C(OC)OC` (centres undefined), the result in the experiment on BJeH, in the experiment with MCF7, in the experiment on HT-1080 [2], in the experiment with RKO [4], in the experiment on HT1299 and in the experiment with BJeLR was inactive. The inhibition result in experiment [1] and in [3] was “inactive” in each case. For the same compound, the CC50 with U2OS [7] worked out at 48.7 µM.

As for `CN1C(=O)C(Cc2nccc3c4ccccc4n(C(=O)OC(C)(C)C)c23)C(=O)N(C)C1=O`, the result in the experiment on BJeH, with MCF7, in the experiment with HT-1080 [2], in the experiment on RKO [4], in the experiment on HT1299 and with BJeLR was inactive. Also, the outcome with U2OS [6] was inactive. In addition, the inhibition result in experiment [1] and in experiment [3] was “inactive” each time.

Consider `COC(=O)CC1c2[nH]c3ccccc3c2CCN1Cc1ccccc1` (centres undefined), for which the outcome in the experiment with BJeH, in the experiment on MCF7, in the experiment with HT-1080 [2], in the experiment with RKO [4], with HT1299 and in the experiment with U2OS [6] was inactive. Moreover, the inhibition result in [1] and in [3] was “inactive” in each case. Besides, the CC50 in experiment [5] was found to be 59.8 µM.

As for `CN1C(=O)C(Cc2nccc3c2[nH]c2ccccc23)C(=O)N(C)C1=O`, the result in the experiment with BJeH, in the experiment with MCF7, in the experiment with HT-1080 [2], in the experiment on RKO [4], with HT1299 and in the experiment with BJeLR was inactive. Also, the result with U2OS [6] was inactive. Further, the inhibition result in experiment [1] and in [3] was “inactive” in each case.

The values are drawn from ChEMBL document CHEMBL2169846, “Design and synthesis of Pictet-Spengler condensation products that exhibit oncogenic-RAS synthetic lethality and induce non-apoptotic cell death” (Bioorg Med Chem Lett, 2012).
